Test results published in ChEMBL document CHEMBL4665761, “Optimizing the Benefit/Risk of Acetyl-CoA Carboxylase Inhibitors through Liver Targeting” (J Med Chem, 2020).

Legend:
[1] = Genotoxicity in Salmonella typhimurium TA98 by Ames test; assay type: toxicity; details: salmonella enterica subsp. enterica serovar typhimurium
How it was run: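 Ames test in Salmonella strains TA98, TA100, TA1535 and TA1537, run with and without aroclor-induced rat liver S9 plus NADPH.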

[2] = Metabolic intrinsic clearance in human hepatocytes assessed per million cells incubated for 2 hrs; assay type: ADME, cell-based, Hepatocyte; details: read-out: CLH
How it was run: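 Cryopreserved human hepatocytes incubated for 2 h. In vitro half-lives scaled to intrinsic clearance, expressed per 10^6 cells.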

[3] = Fraction unbound in monkey liver by equilibrium dialysis method; assay type: ADME, tissue-based, Macaca mulatta; details: rhesus monkey
How it was run: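 Fraction unbound in plasma and liver tissue was determined by equilibrium dialysis.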

Rattus norvegicus = organism: Rattus norvegicus; assay: Fraction unbound in rat plasma by equilibrium dialysis method
[4] = Octanol-water partition coefficient, logD of compound at pH 7.4 at 0.5 to 2 mg incubated for 1 hr by HPLC based shake-flask method; assay type: physicochemical; details: dose 0.5-2 mg
How it was run: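 Shake-flask octanol/water partition at pH 7.4.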

[5] = Half life in Wistar-Hannover rat plasma at 1 mg/kg, iv and measured up to 24 hrs by LC/MS-MS analysis; assay type: ADME, organism-based
How it was run: (§1)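 Male Wistar-Hannover rats (240–350 g) with jugular vein cannulas, dosed 1 mg/kg IV (2 mL/kg) or PO. IV vehicle was 10% DMSO/90% of 20% sulfobutylether-β-cyclodextrin in water, or 10% DMSO/30% PEG400/60% water. Plasma was analysed by LC-MS/MS. Parameters come from plasma concentration–time data, n = 2: Cmax observed directly, AUC0-24 by the linear trapezoidal rule, CL = IV dose/AUC, Vss = dose/(AUC × elimination rate constant).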

[6] = Apparent volume of distribution at steady state in Wistar-Hannover rat plasma at 1 mg/kg, iv and measured up to 24 hrs by LC/MS-MS analysis; assay type: ADME, organism-based; details: read-out: Vdss(app); how it was run: as §1
[7] = Clearance in Wistar-Hannover rat plasma at 1 mg/kg, iv and measured up to 24 hrs by LC/MS-MS analysis; assay type: ADME, organism-based; how it was run: as §1
[8] = Fraction unbound in rat liver by equilibrium dialysis method
[9] = Apparent permeability in MCDKII-LE cells at 2 uM incubated for 30 mins; assay type: ADME, cell-based, Canis lupus familiaris, MDCKII-LE; details: dog, MDCK
How it was run: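 MDCK-LE (low-efflux) cell monolayers with a 30 min pre-incubation. Read-out is apparent passive permeability (Papp, 10^-6 cm/s).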

Acetyl-CoA carboxylase 2 = Acetyl-CoA carboxylase 2 (Homo sapiens, UniProt O00763); assay: Inhibition of recombinant human ACC2 using acetyl coA as substrate incubated for 1 hr by transcreener fluorescence polarization assay
Chain of Acetyl-CoA carboxylase 2 (O00763 whole entry): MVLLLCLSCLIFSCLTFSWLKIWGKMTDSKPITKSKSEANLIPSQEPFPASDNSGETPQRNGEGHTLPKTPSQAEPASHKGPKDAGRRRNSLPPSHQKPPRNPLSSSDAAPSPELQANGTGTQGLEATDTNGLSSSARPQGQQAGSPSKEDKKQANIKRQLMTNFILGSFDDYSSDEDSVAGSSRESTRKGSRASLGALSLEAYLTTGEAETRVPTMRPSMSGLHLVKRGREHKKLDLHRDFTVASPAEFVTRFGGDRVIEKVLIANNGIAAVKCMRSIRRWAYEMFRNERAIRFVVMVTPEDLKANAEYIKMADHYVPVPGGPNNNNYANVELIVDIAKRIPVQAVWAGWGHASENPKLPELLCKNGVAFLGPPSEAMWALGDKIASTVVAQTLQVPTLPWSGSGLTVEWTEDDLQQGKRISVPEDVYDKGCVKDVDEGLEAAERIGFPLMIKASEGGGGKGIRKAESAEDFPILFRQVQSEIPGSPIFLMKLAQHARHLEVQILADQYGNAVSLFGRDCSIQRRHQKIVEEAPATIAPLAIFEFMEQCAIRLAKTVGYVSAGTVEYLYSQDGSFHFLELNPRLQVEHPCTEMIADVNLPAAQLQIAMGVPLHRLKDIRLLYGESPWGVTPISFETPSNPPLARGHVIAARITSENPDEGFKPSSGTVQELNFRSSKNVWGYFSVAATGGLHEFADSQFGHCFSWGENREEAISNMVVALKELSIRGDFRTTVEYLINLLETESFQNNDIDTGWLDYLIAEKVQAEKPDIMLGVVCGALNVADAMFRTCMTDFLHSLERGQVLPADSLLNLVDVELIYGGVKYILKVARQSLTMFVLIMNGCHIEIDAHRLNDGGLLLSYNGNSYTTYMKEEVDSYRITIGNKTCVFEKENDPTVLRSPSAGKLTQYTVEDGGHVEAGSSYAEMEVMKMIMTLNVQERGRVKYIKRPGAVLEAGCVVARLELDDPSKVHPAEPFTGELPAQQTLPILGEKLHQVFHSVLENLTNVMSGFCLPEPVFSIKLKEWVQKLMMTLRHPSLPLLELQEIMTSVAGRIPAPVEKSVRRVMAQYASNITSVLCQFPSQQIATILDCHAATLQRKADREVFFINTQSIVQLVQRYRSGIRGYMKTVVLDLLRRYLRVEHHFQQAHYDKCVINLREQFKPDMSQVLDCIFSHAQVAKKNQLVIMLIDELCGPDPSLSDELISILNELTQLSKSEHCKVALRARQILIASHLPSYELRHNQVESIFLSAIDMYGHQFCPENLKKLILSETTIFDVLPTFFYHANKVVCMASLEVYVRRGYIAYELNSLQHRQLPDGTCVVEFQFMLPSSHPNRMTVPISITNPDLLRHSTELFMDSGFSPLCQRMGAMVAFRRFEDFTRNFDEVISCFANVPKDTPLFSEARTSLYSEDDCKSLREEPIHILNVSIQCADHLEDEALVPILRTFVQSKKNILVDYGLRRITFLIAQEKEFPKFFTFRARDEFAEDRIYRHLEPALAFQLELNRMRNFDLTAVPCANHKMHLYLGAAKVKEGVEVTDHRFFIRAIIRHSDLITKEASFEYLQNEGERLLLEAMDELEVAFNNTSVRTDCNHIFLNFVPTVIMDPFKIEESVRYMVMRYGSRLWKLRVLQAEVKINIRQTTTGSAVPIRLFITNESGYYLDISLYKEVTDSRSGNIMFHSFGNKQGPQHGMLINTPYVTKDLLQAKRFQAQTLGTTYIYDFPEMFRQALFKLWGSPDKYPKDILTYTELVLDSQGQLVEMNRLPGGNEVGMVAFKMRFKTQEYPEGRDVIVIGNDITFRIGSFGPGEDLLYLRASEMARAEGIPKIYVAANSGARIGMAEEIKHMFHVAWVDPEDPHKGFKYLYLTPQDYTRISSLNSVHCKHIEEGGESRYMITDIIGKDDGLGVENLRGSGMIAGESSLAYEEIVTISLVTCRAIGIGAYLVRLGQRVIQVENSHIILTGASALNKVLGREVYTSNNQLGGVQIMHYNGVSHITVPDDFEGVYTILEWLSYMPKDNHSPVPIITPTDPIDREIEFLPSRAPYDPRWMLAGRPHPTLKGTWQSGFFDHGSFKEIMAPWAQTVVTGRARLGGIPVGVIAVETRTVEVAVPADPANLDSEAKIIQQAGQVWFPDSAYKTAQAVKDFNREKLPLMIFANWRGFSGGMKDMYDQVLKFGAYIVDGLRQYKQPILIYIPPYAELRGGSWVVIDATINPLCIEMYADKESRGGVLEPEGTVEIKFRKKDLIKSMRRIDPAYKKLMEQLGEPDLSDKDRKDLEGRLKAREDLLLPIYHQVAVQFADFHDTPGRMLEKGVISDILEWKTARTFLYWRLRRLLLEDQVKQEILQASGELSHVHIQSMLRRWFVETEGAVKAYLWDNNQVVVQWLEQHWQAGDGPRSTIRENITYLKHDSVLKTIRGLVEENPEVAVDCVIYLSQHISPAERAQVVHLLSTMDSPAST
How it was run: (§2)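 Recombinant human enzyme, Transcreener assay run per an earlier protocol. IC50 is the geometric mean of at least three replicates, also given as pIC50 ± SD.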

[10] = Ratio of drug uptake in Wistar-Hannover rat liver to plasma at 10 mg/kg, po after 6 hrs by LC/MS-MS analysis; assay type: ADME, organism-based; details: liver and plasma
How it was run: (§3)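 Male Wistar-Hannover rats (n = 2 or 3) dosed orally as a suspension in 0.5% methyl cellulose with 0.1% Tween 80. Plasma and liver sampled 6 h post-dose. Kp is total liver/plasma; Kpu,u uses unbound fractions from equilibrium dialysis of plasma and liver.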

[11] = AUC (0 to 24 hrs) in Wistar-Hannover rat plasma at 1 mg/kg, iv and measured up to 24 hrs by LC/MS-MS analysis; assay type: ADME, organism-based; set-up: route intravenous, dose 1 mg/kg, time <=24
How it was run: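 Male Wistar-Hannover rats (240–350 g) with jugular vein cannulas were given 1 mg/kg IV at 2 mL/kg. Vehicle, depending on compound, was 10% DMSO/90% of 20% sulfobutylether-β-cyclodextrin in water or 10% DMSO/30% PEG400/60% water. AUC0–24 came from plasma concentration–time data by the linear trapezoidal rule, averaged for n = 2. Lower detection limit was 1 ng/mL.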

Acetyl-CoA carboxylase 1 = Acetyl-CoA carboxylase 1 (Homo sapiens, UniProt Q13085); assay: Inhibition of recombinant human ACC1 using acetyl coA as substrate incubated for 1 hr by transcreener fluorescence polarization assay; how it was run: as §2
OATP1B3 = molecular target: T1, OATP1B3 (Homo sapiens, UniProt Q9NPD5); assay: Substrate activity at human OATP1B3 stably expressed in HEK293 cells assessed as ratio of total to passive cellular uptake at 1 uM incubated for 5 mins by LC/MS-MS analysis; assay type: ADME, cell-based; details: HEK293 cells stably expressing human OATP1B3
T1 sequence (Q9NPD5 whole entry): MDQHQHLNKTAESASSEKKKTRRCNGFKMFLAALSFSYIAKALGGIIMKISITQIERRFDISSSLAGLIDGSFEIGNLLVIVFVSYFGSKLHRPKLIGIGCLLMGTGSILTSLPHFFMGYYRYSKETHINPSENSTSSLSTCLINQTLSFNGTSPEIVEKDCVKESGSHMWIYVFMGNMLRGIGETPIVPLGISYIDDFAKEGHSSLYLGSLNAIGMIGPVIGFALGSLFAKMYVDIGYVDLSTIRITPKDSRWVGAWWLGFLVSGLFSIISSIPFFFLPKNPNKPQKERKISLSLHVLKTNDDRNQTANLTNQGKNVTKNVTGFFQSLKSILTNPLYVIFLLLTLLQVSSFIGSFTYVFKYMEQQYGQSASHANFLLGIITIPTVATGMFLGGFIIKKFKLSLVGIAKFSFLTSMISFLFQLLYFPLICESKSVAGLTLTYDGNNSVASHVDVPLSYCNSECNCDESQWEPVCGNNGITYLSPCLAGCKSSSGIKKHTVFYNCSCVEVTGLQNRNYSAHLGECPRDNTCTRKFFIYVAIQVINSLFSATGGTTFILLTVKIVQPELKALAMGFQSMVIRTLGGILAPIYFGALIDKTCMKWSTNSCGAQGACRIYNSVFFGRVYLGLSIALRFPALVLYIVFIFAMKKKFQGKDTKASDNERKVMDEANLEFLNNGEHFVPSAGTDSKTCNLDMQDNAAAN
How it was run: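 Transfected versus parental HEK293 cells exposed at 1 µM for 5 min at 37 °C. Ratio is total (transfected) over passive (parental) uptake; >2 denotes substrate.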

[12] = Ratio of drug uptake in Wistar-Hannover rat unbound liver to plasma concentration at 30 mg/kg, po after 6 hrs by LC/MS-MS analysis; assay type: ADME, organism-based; details: other tissue; how it was run: as §3

| hepatocyte CLint [2] [µL/min/1e6 cells] | fraction unbound [3] | fraction unbound (Rattus norvegicus) | logD at 1 h [4] | half-life [5] [min] | Vd [6] [L/kg] | clearance [7] [mL/min/kg] | fraction unbound [8] | Papp at 0.5 h, 2 µM [9] [×10⁻⁶ cm/s] | IC50 (Acetyl-CoA carboxylase 2) [nM] | Kp at 6 h [10] | AUC(0-t) [11] [ng·h/mL] | IC50 (Acetyl-CoA carboxylase 1) [nM] | uptake ratio at 5 min, 1 µM (OATP1B3) | Ratio [12] | Structure (SMILES) | Activity [1] |
| --- | --- | --- | --- | --- | --- | --- | --- | --- | --- | --- | --- | --- | --- | --- | --- | --- |
| < 3 | 0.15 | 0.0392 | 1.1 | 516 | 7.2 | 16 | 0.066 | 14 | 26 | 78 | 965 | 33 |  |  | COc1cc(C(=O)N2CCC3(CC2)CC(=O)c2c(cnn2C(C)C)C3)cc(-c2ccc(C(=O)O)cc2)n1 [CLESACOSTAT] | Non-Toxic |
| < 3 |  | 0.17 | 0.5 | 210 | 4.1 | 54.5 | 0.07 | 2 | 13 |  | 299 | 22 | 3.3 | 376 | COc1cc(C(=O)N2CCC3(CC2)CC(=O)c2nn(C(C)(C)C)cc2O3)cc(-c2ccc(C(=O)O)cc2)n1 |  |
